# Laboratory results as given in ChEMBL document CHEMBL3352272, “Discovery of 2-[5-(4-Fluorophenylcarbamoyl)pyridin-2-ylsulfanylmethyl]phenylboronic Acid (SX-517): Noncompetitive Boronic Acid Antagonist of CXCR1 and CXCR2” (J Med Chem, 2014).
# Calls of active or inactive are those of the source. No cut-off for these calls is given here.
# How the values were obtained:
# [1] = molecular target: T1, C-X-C chemokine receptor type 2 (Homo sapiens, UniProt P25025); test: Antagonist activity at CXCR2 in human PMNs assessed as inhibition of CXCL1-induced intracellular Ca2+ release by fluorescence based calcium flux assay; format: functional, cell-based
# T1 sequence (P25025 whole entry): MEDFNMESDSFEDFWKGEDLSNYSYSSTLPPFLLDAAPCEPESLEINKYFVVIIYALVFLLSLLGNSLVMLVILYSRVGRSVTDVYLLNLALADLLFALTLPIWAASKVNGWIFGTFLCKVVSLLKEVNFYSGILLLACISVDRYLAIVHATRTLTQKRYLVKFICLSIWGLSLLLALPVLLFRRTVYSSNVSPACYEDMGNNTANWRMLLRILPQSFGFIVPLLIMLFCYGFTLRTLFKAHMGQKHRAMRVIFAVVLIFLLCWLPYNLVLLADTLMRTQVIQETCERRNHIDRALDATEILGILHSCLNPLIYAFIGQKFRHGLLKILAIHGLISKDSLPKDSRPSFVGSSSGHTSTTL
# [2] = molecular target: T2, Interleukin-8 receptors, CXCR1/CXCR2 (Homo sapiens, UniProt P25025+P25024); test: Antagonist activity at CXCR1/CXCR2 in human PMNs assessed as inhibition of CXCL8-induced intracellular Ca2+ release by fluorescence based calcium flux assay; format: functional, cell-based
# T2 sequence (P25025 whole entry): T1 sequence (P25025 whole entry)
# T2 sequence (P25024 whole entry): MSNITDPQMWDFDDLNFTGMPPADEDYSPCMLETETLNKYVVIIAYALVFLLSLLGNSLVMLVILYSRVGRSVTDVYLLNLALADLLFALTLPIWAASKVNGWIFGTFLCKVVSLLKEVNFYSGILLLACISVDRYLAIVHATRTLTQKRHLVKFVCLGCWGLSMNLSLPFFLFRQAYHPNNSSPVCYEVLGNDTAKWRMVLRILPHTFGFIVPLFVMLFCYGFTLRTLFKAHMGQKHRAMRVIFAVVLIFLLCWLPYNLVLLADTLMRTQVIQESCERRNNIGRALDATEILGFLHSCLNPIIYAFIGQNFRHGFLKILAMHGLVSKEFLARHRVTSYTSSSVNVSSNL
# [3] = molecular target: T3, C-X-C chemokine receptor type 2 (Homo sapiens) (UniProt P25025); test: Displacement of [125I]CXCL8 from human CXCR2 expressed in HEK293 cell membranes up to 10 uM by liquid scintillation counting method
# T3 sequence (whole entry): T1 sequence (P25025 whole entry)
# Procedure, shortened: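 After 1 h at room temperature, membranes were filtered and counted by scintillation. Results were expressed as % of control specific binding.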
# [4] = molecular target: T4, C-X-C chemokine receptor type 1 (Homo sapiens, UniProt P25024); test: Antagonist activity at human CXCR1 expressed in HEK293 cells assessed as inhibition of CXCL8-induced intracellular Ca2+ release by fluorescence based calcium flux assay; format: functional, cell-based
# T4 sequence (P25024 whole entry): T2 sequence (P25024 whole entry)
# Procedure, shortened: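 HEK293 cells were stably transfected with human CXCR1, with a pooled polyclonal line selected in 800 μg/mL G418. […] Fluorescence was read at ex 485/em 525, and max–min was taken as % of control.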
# [5] = molecular target: T3, C-X-C chemokine receptor type 2 (Homo sapiens); test: Antagonist activity at human CXCR2 expressed in HEK293 cells assessed as reduction in CXCL8-induced ERK1/2 phosphorylation at 10 uM after 30 mins by Western blotting method; format: cell-based
# Procedure, shortened: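 Cells were lysed at 0, 5, 15 and 30 min. About 50 μg of protein was run on 10% SDS-PAGE, blotted, and probed for phospho-ERK1/2 and total ERK1/2 with an HRP secondary.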
# [6] = molecular target: Interleukin-8 receptors, CXCR1/CXCR2 (Homo sapiens) (UniProt P25025+P25024); test: Antagonist activity at CXCR1/CXCR2 in human PMNs assessed as inhibition of CXCL8-induced intracellular Ca2+ release at 1 uM by fluorescence based calcium flux assay; format: functional, cell-based
# Procedure, shortened: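 Dye-loaded hPMNs were preincubated with compound or 1% DMSO at 37 °C for 30 min, then resuspended in HBSS+ with compound re-added. […] Fluorescence (ex 485/em 525) was read every 5 s for 240–500 s at room temperature, and the max–min response was expressed as % of the DMSO control.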
# [7] = molecular target: T5, C5a anaphylatoxin chemotactic receptor 1 (Homo sapiens, UniProt P21730); test: Antagonist activity at C5a receptor in human PMNs assessed as inhibition of C5a-induced intracellular Ca2+ release by fluorescence based calcium flux assay; format: functional, cell-based
# T5 sequence (P21730 whole entry): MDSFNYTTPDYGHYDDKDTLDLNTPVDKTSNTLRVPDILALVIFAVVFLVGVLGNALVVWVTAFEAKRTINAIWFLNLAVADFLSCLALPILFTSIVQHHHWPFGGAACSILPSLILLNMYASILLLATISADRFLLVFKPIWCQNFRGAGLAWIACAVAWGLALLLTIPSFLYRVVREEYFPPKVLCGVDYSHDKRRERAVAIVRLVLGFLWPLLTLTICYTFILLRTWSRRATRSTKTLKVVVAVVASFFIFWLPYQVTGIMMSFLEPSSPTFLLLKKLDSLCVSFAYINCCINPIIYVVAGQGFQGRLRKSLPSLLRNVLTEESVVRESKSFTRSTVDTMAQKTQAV
# [8] = molecular target: T1, C-X-C chemokine receptor type 2; test: Antagonist activity at human CXCR2 expressed in HEK293 cells assessed as inhibition of CXCL8-induced intracellular Ca2+ release by fluorescence based calcium flux assay; format: functional, cell-based
# fMet-Leu-Phe receptor = molecular target: T6, fMet-Leu-Phe receptor (Homo sapiens, UniProt P21462); test: Antagonist activity at fMLF receptor in human PMNs assessed as inhibition of fMLF-induced intracellular Ca2+ release by fluorescence based calcium flux assay; format: functional, cell-based
# T6 sequence (P21462 whole entry): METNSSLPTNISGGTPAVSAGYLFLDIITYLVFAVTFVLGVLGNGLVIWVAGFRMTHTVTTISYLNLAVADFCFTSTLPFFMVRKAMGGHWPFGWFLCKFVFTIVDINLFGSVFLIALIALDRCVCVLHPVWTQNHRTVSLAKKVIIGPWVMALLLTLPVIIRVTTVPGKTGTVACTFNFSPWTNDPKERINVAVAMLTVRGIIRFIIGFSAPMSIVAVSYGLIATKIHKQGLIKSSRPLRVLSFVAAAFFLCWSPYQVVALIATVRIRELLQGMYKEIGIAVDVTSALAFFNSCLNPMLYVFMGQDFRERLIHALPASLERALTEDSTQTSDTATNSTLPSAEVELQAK
# Mus musculus = test: Antiinflammatory activity in CD1 Swiss mouse air pouch model of inflammation assessed as reduction in total cell count in inflammatory infiltrate at 0.2 mg/kg, iv dosed 3 hrs before carrageenan challenge and measured 4 hrs post carrageenan challenge by trypan blue staining based hemocytometry; format: functional, organism-based; set-up: dose 0.2 mg/kg
# Procedure, shortened: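 Male CD1 Swiss mice aged 10–15 weeks received a 2 mL subcutaneous dorsal air injection, reinflated with 1.5 mL the next day. Compound in 20:20:80 PEG400:DMF:saline, or vehicle, was given iv by tail vein (n=5 per group). After 3 h, 1 mL of 2% carrageenan in PBS, or PBS, was injected into the pouch. After 4 h, pouch fluid plus a 2 mL PBS wash was collected, and trypan blue-stained cells were counted by hemocytometer. Statistics used Student's t-test.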
# [9] = molecular target: T3, C-X-C chemokine receptor type 2 (Homo sapiens); test: Effect on cell surface expression of human CXCR2 expressed in HEK293 cell […] at 10 uM incubated for 60 mins by FACS method; format: cell-based
# Procedure, shortened: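 Stably CXCR2-expressing HEK293 cells were pretreated with 10 μM compound or 1% DMSO for 60 min. They were stained with PE-conjugated anti-human CXCR2 mAb (1:100) at 4 °C for 60 min, fixed in 2% formaldehyde and analysed by flow cytometry. Non-expressing HEK293 cells served as the negative control.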
# [10] = molecular target: T1, C-X-C chemokine receptor type 2; test: Antagonist activity at human CXCR2 expressed in HEK293 cells assessed as inhibition of […]-induced [35S]GTPgammaS binding after 60 mins; format: functional, cell-based
# Procedure, shortened: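 HEK293 cells stably expressing human CXCR2 were pretreated with compound, then lysed (5 mM Tris-HCl pH 7.5, EDTA, EGTA) and membranes spun at 30000g. […] Nonspecific binding was taken with 10 μM GTPγS. IC50 came from nonlinear regression.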
# [11] = molecular target: Platelet-activating factor receptor (Homo sapiens, UniProt P25105); test: Antagonist activity at platelet-activating factor receptor in human PMNs assessed as inhibition of PAF-induced intracellular Ca2+ release by fluorescence based calcium flux assay; format: functional, cell-based
# Sequence of Platelet-activating factor receptor (P25105 whole entry): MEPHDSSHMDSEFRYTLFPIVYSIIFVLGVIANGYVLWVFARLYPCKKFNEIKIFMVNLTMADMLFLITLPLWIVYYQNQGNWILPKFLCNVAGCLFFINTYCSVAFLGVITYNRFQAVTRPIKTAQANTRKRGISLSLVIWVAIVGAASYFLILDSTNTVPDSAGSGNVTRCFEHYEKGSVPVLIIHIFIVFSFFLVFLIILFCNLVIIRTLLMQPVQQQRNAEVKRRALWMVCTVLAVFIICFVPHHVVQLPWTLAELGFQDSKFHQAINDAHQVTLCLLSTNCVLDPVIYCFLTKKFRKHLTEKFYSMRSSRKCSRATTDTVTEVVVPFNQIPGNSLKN
SMILES,IC50 [1] [µM],other results
COC(=O)c1cccc(CSc2ccc(C(=O)Nc3ccc(F)cc3)cn2)c1,> 5,–
O=C(Nc1ccc(F)cc1)c1ccc(SCC2CCCCO2)nc1 (stereo unspecified),> 5,–
O=C(Nc1ccc(F)cc1)c1ccc(SCc2ccc(C(F)(F)F)o2)nc1,> 5,–
O=C(c1ccc(SCc2ccccc2B(O)O)nc1)N(CC1CCCCN1)c1ccc(F)cc1 (stereo unspecified),> 5,–
Cc1nc(-c2cccc(CSc3ccc(C(=O)Nc4ccc(F)cc4)cn3)c2)no1,> 10,–
Cc1nc(-c2ccc(C(F)(F)F)cc2)sc1CSc1ccc(C(=O)Nc2ccc(F)cc2)cn1,> 10,–
Cc1nc(-c2ccc(CSc3ccc(C(=O)Nc4ccc(F)cc4)cn3)cc2)cs1,> 10,–
O=C(Nc1ccc(F)cc1)c1ccc(SCc2ccccc2-c2cccs2)nc1,> 5,–
O=C(Nc1ccc(-c2nn[nH]n2)cc1)c1ccc(SCc2ccccc2B(O)O)nc1,> 10,–
Cc1nc(-c2cccc(CSc3ccc(C(=O)Nc4ccc(F)cc4)cn3)c2)cs1,> 5,–
O=C(O)c1ccc(CSc2ccc(C(=O)Nc3ccc(F)cc3)cn2)cc1,> 10,–
O=C(O)CSc1ccc(C(=O)Nc2ccc(F)cc2)cn1,> 5,–
O=C(Nc1ccc(F)cc1)c1ccc(SC[N+](=O)[O-])nc1,> 10,–
Cc1cc(CSc2ccc(C(=O)Nc3ccc(F)cc3)cn2)no1,> 5,–
Cc1noc(-c2ccccc2)c1CSc1ccc(C(=O)Nc2ccc(F)cc2)cn1,> 10,–
CCOP(=O)(CSc1ccc(C(=O)Nc2ccc(F)cc2)cn1)OCC,> 10,–
Cc1onc(-c2ccccc2)c1CSc1ccc(C(=O)Nc2ccc(F)cc2)cn1,> 5,–
O=C(Nc1ccc(F)cc1)c1ccc(SCc2ccc([N+](=O)[O-])cc2)nc1,> 5,–
O=C(Nc1ccc(F)cc1)c1ccc(Sc2ccccc2)nc1,> 10,–
O=C(Nc1ccc(F)cc1)c1ccc(SCC2CCN(C(=O)OCc3ccccc3)CC2)nc1,> 10,–

SMILES,IC50 [1] [µM],other results
O=C(Nc1ccc(F)cc1)c1ccc(SCc2ccc(OC(F)(F)F)cc2)nc1,> 10,–
Cc1nn(-c2ccccc2)nc1CSc1ccc(C(=O)Nc2ccc(F)cc2)cn1,> 5,–
O=C(Nc1ccc(F)cc1)c1ccc(SCc2ccccc2O)nc1,0.277,–
O=C(Nc1ccc(F)cc1)c1ccc(SCc2ccc(-n3cncn3)cc2)nc1,> 10,–
O=C(Nc1ccc(F)cc1)c1ccc(SCS(=O)(=O)c2ccccc2)nc1,> 5,–
COC(=O)c1ccc(CSc2ccc(C(=O)Nc3ccc(F)cc3)cn2)cc1,> 10,–
Cc1cccc(CSc2ccc(C(=O)Nc3ccc(F)cc3)cn2)c1F,> 10,–
O=C(Nc1ccc(F)cc1)c1ccc(SC2CCOC2=O)nc1 (stereo unspecified),> 5,–
O=C(O)c1ccc(NC(=O)c2ccc(SCc3ccccc3B(O)O)nc2)cc1,> 10,–
Cc1nc(-c2ccc(CSc3ccc(C(=O)Nc4ccc(F)cc4)cn3)cc2)no1,> 5,–
O=C(Nc1ccc(F)cc1)c1ccc(SCc2ccncc2)nc1,> 5,–
O=C(Nc1ccc(F)cc1)c1ccc(SCc2cccc(OC(F)(F)F)c2)nc1,> 10,–
Cc1nc(-c2ccccc2)sc1CSc1ccc(C(=O)Nc2ccc(F)cc2)cn1,> 5,–
O=C(Nc1ccc(F)cc1)c1ccc(SCc2cccc(-n3cccc3)c2)nc1,> 10,–
O=C(Nc1ccc(F)cc1)c1ccc(SCc2ccccc2B(O)O)nc1,–,IC50 [2]: 0.036 µM; inhibition [3]: inactive; IC50 [4]: 0.88 µM; inhibition [5]: Active; inhibition [6]: Active; IC50 [7]: > 5 µM; IC50 [8]: 0.21 µM; IC50 (fMet-Leu-Phe receptor): > 5 µM; inhibition (Mus musculus): Active; Activity [9]: inactive; IC50 [10]: 0.06 µM; IC50 [11]: > 5 µM
O=C(Nc1ccc(F)cc1)c1ccc(SCc2ccc(-n3cccn3)cc2)nc1,> 10,–
O=C(Nc1ccc(F)cc1)c1ccc(SCc2ccc(-n3cccc3)cc2)nc1,> 10,–
O=C(Nc1ccc(F)cc1)c1ccc(SCC2CCOCC2)nc1,> 5,–
O=C(Nc1ccc(F)cc1)c1ccc(SCc2ccc([N+](=O)[O-])o2)nc1,> 5,–
Cc1n[nH]c(C)c1CCSc1ccc(C(=O)Nc2ccc(F)cc2)cn1,> 5,–
